# Bioassay records as filed in PubChem BioAssay.
# Compounds with a hit are over-represented: about 1.2% of the library has one in this group of screens.
# PfGluPho inh: PfG6PD (Plasmodium falciparum) enzyme inhibition. PfGluPho enzyme, NADPH resazurin-diaphorase fluorescence. inhibition, % at 20 µM. 0.78% of 350,000 active;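 active = inhibition reaching at least a set limit at 20 µM in the primary screen, cut at about 59% in these data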;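 note: 0% = DMSO wells with substrate and 100% = DMSO wells lacking glucose-6-phosphate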
# G6PDH counter: counter-screen for G6PDH assay hits: L. mesenteroides G6PDH inhibition | 0.12% of 200,000 active | inhibition, % at 5 µM | Purified L. mesenteroides G6PDH, diaphorase/resazurin coupled fluorescence, 45 min; in the data active = inhibition above about 50%
# HKDC1 inhibitor: inhibitors of human hexokinase HKDC1. Q2TB90. recombinant HKDC1, G6PDH/diaphorase resazurin coupled fluorescence. inhibition, % at 20 µM. 0.16% of 340,000 active;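 active = inhibition above about 35% when tested at 20 µM, limit read from the data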;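 note: plate controls were DMSO wells with enzyme for no effect and DMSO wells lacking enzyme for full effect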
# Target sequence (Q2TB90 whole entry, looked up): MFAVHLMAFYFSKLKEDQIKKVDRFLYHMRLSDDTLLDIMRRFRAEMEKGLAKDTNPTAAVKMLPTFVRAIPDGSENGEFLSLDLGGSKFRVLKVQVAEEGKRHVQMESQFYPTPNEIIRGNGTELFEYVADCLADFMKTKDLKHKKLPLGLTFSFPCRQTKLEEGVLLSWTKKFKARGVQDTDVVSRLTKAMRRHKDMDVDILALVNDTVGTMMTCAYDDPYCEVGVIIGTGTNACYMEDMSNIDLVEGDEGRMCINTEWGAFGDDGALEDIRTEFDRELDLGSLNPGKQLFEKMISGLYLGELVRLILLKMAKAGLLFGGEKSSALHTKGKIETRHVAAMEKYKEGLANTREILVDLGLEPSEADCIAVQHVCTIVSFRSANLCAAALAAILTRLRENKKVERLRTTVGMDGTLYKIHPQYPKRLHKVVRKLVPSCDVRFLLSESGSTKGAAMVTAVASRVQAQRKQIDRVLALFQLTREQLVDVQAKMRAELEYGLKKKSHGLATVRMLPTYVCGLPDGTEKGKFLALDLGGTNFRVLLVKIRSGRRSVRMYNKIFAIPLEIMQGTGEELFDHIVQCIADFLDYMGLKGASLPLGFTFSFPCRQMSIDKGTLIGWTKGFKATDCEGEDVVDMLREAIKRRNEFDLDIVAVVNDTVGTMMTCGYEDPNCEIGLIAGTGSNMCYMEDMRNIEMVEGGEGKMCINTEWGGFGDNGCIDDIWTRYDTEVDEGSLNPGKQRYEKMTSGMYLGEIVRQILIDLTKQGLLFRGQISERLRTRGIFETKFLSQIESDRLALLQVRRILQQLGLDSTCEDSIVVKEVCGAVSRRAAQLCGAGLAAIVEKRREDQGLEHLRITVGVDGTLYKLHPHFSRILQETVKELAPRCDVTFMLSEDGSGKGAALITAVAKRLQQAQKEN
#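 Assay system: recombinant HKDC1 hexokinase; detection: coupled resazurin fluorescence, excitation 525 nm, emission 613 nm; benchmarks: DMSO-plus-enzyme-mix negative control, buffer-substituted positive control; compound dosing: single 20 µM dose; schedule: 90 min at room temperature in dark; also added: glucose plus 1 mM ATP as hexokinase substrates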
# Diaphorase inh: diaphorase inhibition or chemical oxidation counter-screen; AID 1217; 0.69% of 190,000 active; inhibition, % at 20 µM; diaphorase resazurin-to-resorufin fluorescence, NADH, 16 min; bacterial (C. kluyveri) enzyme, not human;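 active = primary screen inhibition at 20 µM above a set limit, cut at about 50% in these data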;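 note: plate controls were DMSO with full reaction for no effect and wells lacking NADH for full effect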
#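 Test system: Clostridium kluyveri diaphorase enzyme / Quantity: diaphorase at 0.14 U/mL in enzyme working solution / Incubation: 16-min room-temperature incubation before reading / Benchmarks: NADH-free wells as positive control, DMSO-only neutral wells / Signal: resorufin fluorescence 544/590 nm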
# Diaphorase act: diaphorase activation or chemical reduction counter-screen. Diaphorase/resazurin coupled assay, resorufin fluorescence, 16 min; active compounds read high; 1 = vehicle wells, 0 = NADH-free wells. activation factor at 20 µM. 0.005% of 190,000 active. AID 1229;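 active = diaphorase activity raised at least twofold by the compound at 20 µM; inactive = activation factor below 2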
#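 System – purified diaphorase enzyme from Clostridium kluyveri · Input – enzyme 0.07 U/mL final · Also added – final NADH 0.114 mM, resazurin 0.1 mM · Measured by – fluorescence of resorufin, 544 nm excitation, 590 nm emission · Timing – 16 min enzyme reaction, ambient temperature · Measure – resorufin increase flagging diaphorase activators or reducers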
# PfG6PD confirm: confirmation of Plasmodium falciparum G6PD inhibitors | shares compounds with PfGluPho inh | recombinant PfGluPho, NADPH-diaphorase-resazurin fluorescence | inhibition, % at 20 µM | 34% of 2,400 active | AID 504753;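 active = inhibition of at least 50% at 20 µM in any single replicate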;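 note: 0% = DMSO with substrate and 100% = DMSO lacking glucose-6-phosphate substrate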
# Diaph ctr 10uM: counter-screen for P. falciparum G6PD inhibitors: diaphorase inhibitors, oxidizers | inhibition, % at 20 µM | shares compounds with PfGluPho inh | diaphorase-coupled resazurin reduction, fluorescence, NADPH 10 uM | 39% of 820 active;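 active = average inhibition reaching 50% or more with the compound at 20 µM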;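 note: resorufin red fluorescence formed as diaphorase reduces resazurin using NADPH; 0% = DMSO with enzyme and 100% = DMSO without enzyme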
# Diaphorase 30uM: inhibits diaphorase or oxidizes, flagging false PfG6PD hits; shares compounds with PfGluPho inh; Diaphorase/resazurin coupled assay, resorufin fluorescence, 30 uM NADPH; inhibition, % at 20 µM; 29% of 820 active; AID 504863;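 active = inhibition averaging 50% or more, tested at 20 µM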;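 note: 0% = DMSO with enzyme and 100% = DMSO wells lacking diaphorase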
# * = called active by the depositor; . = no result shown.
SMILES,PfGluPho inh,G6PDH counter,HKDC1 inhibitor,Diaphorase inh,Diaphorase act,PfG6PD confirm,others
O=S(=O)(/N=S1\CC=CCN1S(=O)(=O)c1ccccc1)c1ccccc1 (configuration not stated),64*,.,3,.,.,22,
COc1ccccc1NC(=O)CCCN1C(=O)C2CC=CCC2C1=O (configuration not stated),-1,.,2,.,.,.,
Cn1c2nc(=O)n(-c3ccccc3)c(=O)c-2nc2c1CCCC2,81*,.,.,.,.,49,
c1ccc(-n2ncc3c(NC4CCCCCC4)ncnc32)cc1,96*,.,1,.,.,21,
CC[n+]1c(/C=C2\C=C(C)CC(C)(C)C2)sc2ccccc21,61*,2,-6,31,0.7,3,
Cc1ccc(NC(=S)Nc2ccccn2)cc1C,5,.,-1,.,.,.,
c1ccc2c(c1)c1c(c3ccccc32)CN2CCCC2C1 (configuration not stated),65*,.,5,.,.,-28,
O=[N+]([O-])c1cccc(-c2nc3ccc([N+](=O)[O-])cc3[nH]2)c1,108*,4,1,-6,1.1,72*,Diaph ctr 10uM=60*;Diaphorase 30uM=59*
Cc1ccc(-c2cn(CCN)c(-c3ccc(Cl)nc3)n2)cc1,-10,.,2,.,.,.,
O=C(CCC(=O)Nc1ccccc1Cl)N/N=C/c1ccccc1,105*,3,-5,-2,1,81*,Diaph ctr 10uM=69*;Diaphorase 30uM=48
N=c1n(CCN2CCOCC2)c2ccccc2n1CC(=O)c1ccc(Cl)c(Cl)c1,114*,11,-1,3,1,1,
O=C(N/N=C/c1cccc(Oc2ccc([N+](=O)[O-])cc2[N+](=O)[O-])c1)c1cncc(Br)c1,98*,12,21,45,0.6,69*,Diaph ctr 10uM=69*;Diaphorase 30uM=58*
Cc1ccc(S(=O)(=O)NC[C@H]2O[C@@H](n3ccc(N)nc3=O)[C@H](O)[C@@H]2O)s1,7,.,.,.,.,.,
CC1(C)CC(=O)C2=C(C1)N=C1c3ccccc3C(=O)C1C2c1ccc(Cl)cc1 (configuration not stated),84*,-42,5,22,0.8,17,
N=C(N)c1ccc(N=Nc2c(O)ccc3c2[nH]c2ccccc23)cc1,78*,.,32,.,.,20,
CN(C(=O)COC(=O)Cc1ccc(Br)cc1)c1c(N)n(Cc2ccccc2)c(=O)[nH]c1=O,-3,.,.,.,.,.,
O=C1c2ccccc2C(=O)c2c1oc(C(F)(F)F)c2C(=O)c1ccccc1,74*,57*,17,6,0.9,16,
C=CCOc1ccc(/C=C/C(=O)OCC(=O)N(C)CC(=O)Nc2ccccc2Cl)cc1,10,.,-2,.,.,.,
COc1ccccc1OCCSc1nc2ccccc2n1CC(O)CO (configuration not stated),4,.,-4,.,.,.,
O=C(O)c1ccc(N=Nc2c(O)[nH]c3ccc(Br)cc23)cc1,26,.,7,.,.,.,
O=C(O)C(O)Cc1c[nH]c2ccccc12 (configuration not stated),1,2,-6,4,1,.,
O=C(CN1CCN(c2ccc(O)cc2)CC1)N1CCc2ccccc21,63*,.,4,.,.,20,
Cc1n[nH]c(=S)n1/N=C/c1ccc(-c2ccccc2[N+](=O)[O-])o1,17,7,-2,50,0.5,.,
CC(=Nc1ccccc1)C1=C(O)C(Cc2cccc(F)c2)NC1=O (configuration not stated),-1,.,.,.,.,.,
COc1ccc(NS(=O)(=O)c2ccc(N3CCCC3)c(NC(=S)Nc3cccc(C)c3C)c2)cc1,80*,0,-12,21,0.8,53*,Diaph ctr 10uM=-29;Diaphorase 30uM=-12
SMILES,PfGluPho inh,G6PDH counter,HKDC1 inhibitor,Diaphorase inh,Diaphorase act,PfG6PD confirm,others
Cc1cc(C)c2c(=O)n3c(nc2c1)C(Cc1ccccc1)NC(=O)c1cccnc1-3 (configuration not stated),59*,.,.,.,.,4,
Cc1cc(C)c2c(=O)n(CC(=O)Nc3ccc(Cl)cc3)sc2n1,112*,.,3,.,.,96*,Diaph ctr 10uM=-18;Diaphorase 30uM=5
COc1ccc(CN(C)C[C@@H]2OCCCC[C@H](C)Oc3ccc(NC(=O)Nc4ccc(F)cc4)cc3C(=O)N([C@H](C)CO)C[C@H]2C)cc1,21,.,.,.,.,.,
CN1C(=S)SC(/[N+]([O-])=C/c2ccc(Cl)cc2)C1(C)C (configuration not stated),7,.,-7,.,.,.,
CCOC(=O)C(CC)n1cnc2c(nnn2-c2ccc(F)cc2)c1=O (configuration not stated),6,.,0,.,.,.,
O=C(COC(=O)c1ccc(F)c(S(=O)(=O)N2CCOCC2)c1)Nc1ccc2c(c1)OCO2,-2,.,-5,.,.,.,
c1ccc(-c2nc3cc4ccccc4cc3[nH]2)nc1,89*,-38,7,5,0.9,37,
O=C1C=C(O)c2cccc3cccc1c23,22,.,2,.,.,.,
O=C(Nc1ccccc1)Nc1sccc1-c1nc2ccccc2s1,84*,.,-1,.,.,3,
Cc1no[n+]([O-])c1COc1cccc(/C=N/Nc2nncn2N)c1,100*,.,-5,.,.,55*,Diaph ctr 10uM=41;Diaphorase 30uM=27
Cc1ccc(S(=O)(=O)NN=Cc2c(O)ccc3ccccc23)cc1,-17,.,.,.,.,.,
Cc1ccc(Nc2nnc(SCc3cc(=O)n4ccsc4n3)s2)c(C)c1,-2,4,11,30,0.7,.,
O[C@@H]1C[C@H](c2ccc(Cl)cc2)N(Cc2cccs2)C[C@H]1n1cc(-c2ccc(F)cc2)nn1,3,.,.,.,.,.,
O=C(C[C@@H]1C[C@@H]2c3cc(NS(=O)(=O)c4ccc(F)cc4)ccc3O[C@@H]2[C@@H](CO)O1)NC1CCCCC1,7,.,.,.,.,.,
O=C(CSc1ccc(Cl)cc1)N/N=C/c1cccnc1,63*,4,-2,6,0.9,36,
Clc1nssc1=Nc1ccc(Br)cc1,79*,0,-14,21,0.8,29,
Cc1csc(NC(=O)c2cc3c(s2)CCCCC3)n1,77*,3,7,0,1,10,
O=C1NC(=O)C([N+](=O)[O-])=C(O)C1=O,-17,.,.,.,.,.,
O=C1C(Cl)=C(O)C2(Cl)C(Cl)=C(Cl)C12Cl (configuration not stated),5,.,-3,.,.,.,
O=C(c1cccs1)N1CCC(c2nc3c(nnn3Cc3ccccc3Cl)c(=O)[nH]2)CC1,1,.,5,.,.,.,
CCOC(=O)c1sc2nc(N3CCOCC3)c3c(c2c1N)CCC3,9,3,4,9,0.9,.,
O=C(OCC(=O)N1CCOCC1)c1cncc(Br)c1,-11,.,.,.,.,.,
COc1ccc(C)cc1Nc1n[n+](-c2ccccc2)c(-c2c(OC)ccc3ccccc23)s1,115*,.,9,.,.,75*,Diaph ctr 10uM=69*;Diaphorase 30uM=50
Cc1ccc(N(CC(=O)N/N=C/c2cccc(Br)c2)S(C)(=O)=O)cc1,115*,13,-8,11,0.9,86*,Diaph ctr 10uM=79*;Diaphorase 30uM=71*
